Converted amounts (≈) assume the structure as drawn. The source made the active and inactive calls. No cut-off for these calls is given here.
Tests used:
[1] = Hemolytic activity in rat RBC assessed as hemoglobin release at 32 ug/mL after 1 hr by microplate reader analysis relative to control; type: ADME, cell-based, Erythrocyte; conditions: red blood cells (RBC), read-out: Activity
Summary of the method: (§1)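 Rat RBCs (2% w/w) were exposed to compound for 1 h at 37 °C, 5% CO2, using twofold dilutions from 256 µg/mL. PBS served as the negative control and 1% w/v Triton X-100 as the 100% lysis control. After centrifugation (2000 rpm, 10 min), supernatant absorbance was read at 550 nm and expressed as % hemoglobin release relative to Triton. Assays were run in triplicate, averaged over blood from at least two rats.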

[2] = Hemolytic activity in rat RBC assessed as hemoglobin release at 16 ug/mL after 1 hr by microplate reader analysis relative to control; type: ADME, cell-based, Erythrocyte; conditions: red blood cells (RBC), read-out: Activity; summary of the method: as §1
Streptococcus pyogenes [3] = assay: Antibacterial activity against Streptococcus pyogenes serotype T5 assessed as growth inhibition after 24 hrs by MTT assay; type: functional; conditions: serotype T5, 24 h
Summary of the method: (§2)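 Starter cultures were grown 24 h at 37 °C, 5% CO2, aerobic, then diluted in fresh medium to OD600 0.004. Twofold serial dilutions started at 64 µg/mL. After 24 h of incubation, MTT (1 mg/mL solution) was added and plates were incubated 2 h more at 37 °C. MIC was taken as the lowest concentration with no growth. Two independent experiments were run, each in triplicate.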

Streptococcus pyogenes [4] = assay: Antibacterial activity against glossy colony producing Streptococcus pyogenes assessed as growth inhibition after 24 hrs by MTT assay; type: functional; summary of the method: as §2
Streptococcus pyogenes [5] = assay: Antibacterial activity against Streptococcus pyogenes JRS75 assessed as growth inhibition after 24 hrs by MTT assay; type: functional; conditions: JRS75, 24 h; summary of the method: as §2
Streptococcus pyogenes [6] = assay: Antibacterial activity against Streptococcus pyogenes serotype M24 assessed as growth inhibition after 24 hrs by MTT assay; type: functional; conditions: serotype M24, 24 h; summary of the method: as §2
[7] = Antibacterial activity against Streptococcus pyogenes serotype M5 assessed as growth inhibition after 24 hrs by MTT assay; type: functional; summary of the method: as §2
[8] = Antibacterial activity against Streptococcus pyogenes serotype M3 assessed as growth inhibition after 24 hrs by MTT assay; type: functional; summary of the method: as §2
[9] = Antibacterial activity against Streptococcus pyogenes serotype M2 assessed as growth inhibition after 24 hrs by MTT assay; type: functional; summary of the method: as §2
Streptococcus pyogenes [10] = assay: Antibacterial activity against Streptococcus pyogenes serotype M1T1 assessed as growth inhibition after 24 hrs by MTT assay; type: functional; conditions: serotype M1T1, 24 h; summary of the method: as §2
Streptococcus pyogenes [11] = assay: Antibacterial activity against Streptococcus pyogenes MGAS9429 assessed as growth inhibition after 24 hrs by MTT assay; type: functional; conditions: MGAS9429, 24 h; summary of the method: as §2
Staphylococcus aureus [12] = assay: Antibacterial activity against Staphylococcus aureus Cowan ATCC 12598 assessed as growth inhibition after 24 hrs by MTT assay; type: functional; conditions: Cowan ATCC 12598, 24 h
Summary of the method: (§3)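 Starter cultures grown 24 h at 37 °C, 5% CO2, aerobic, then diluted in fresh medium to OD600 0.004. Twofold serial dilutions from 64 µg/mL, 24 h incubation. MTT (1 mg/mL solution) added, then 2 h at 37 °C. MIC = lowest concentration with no visible growth. Two independent experiments, each in triplicate.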

[13] = Antibacterial activity against biofilm-positive Staphylococcus epidermidis RP62A ATCC 35984 assessed as growth inhibition after 24 hrs by MTT assay; type: functional; conditions: ATCC 35984, 24 h; summary of the method: as §2
[14] = tested on: Staphylococcus epidermidis; assay: Antibacterial activity against biofilm-negative Staphylococcus epidermidis ATCC 12228 assessed as growth inhibition after 24 hrs by MTT assay; type: functional; conditions: ATCC 12228, 24 h; summary of the method: as §2
Staphylococcus aureus [15] = assay: Antibacterial activity against methicillin-resistant Staphylococcus aureus assessed as growth inhibition after 24 hrs by MTT assay; type: functional; summary of the method: as §3
Staphylococcus aureus [16] = assay: Antibacterial activity against Staphylococcus aureus NCTC 6571 assessed as growth inhibition after 24 hrs by MTT assay; type: functional; conditions: NCTC 6571, 24 h; summary of the method: as §3
[17] = Ratio of gramicidin D activity to compound activity for hemolysis of rat RBC up to 256 ug/mL after 1 hrs; type: ADME, cell-based; conditions: erythrocyte
[18] = Hemolytic activity in rat RBC assessed as hemoglobin release at 64 ug/mL after 1 hr by microplate reader analysis; type: ADME, cell-based; conditions: erythrocyte
Summary of the method: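 Rat RBCs (2% w/w) incubated 1 h at 37 °C, 5% CO2 with twofold dilutions starting at 256 µg/mL. PBS served as negative control and 1% w/v Triton X100 as the 100% lysis control. After centrifugation (2000 rpm, 10 min), supernatant absorbance read at 550 nm. Hemoglobin release expressed as % of Triton. Triplicates, with blood from at least two rats.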

[19] = Hemolytic activity in rat RBC assessed as hemoglobin release at 128 ug/mL after 1 hr by microplate reader analysis; type: ADME, cell-based; conditions: erythrocyte; summary of the method: as §1
[20] = Hemolytic activity in rat RBC assessed as hemoglobin release at 256 ug/mL after 1 hr by microplate reader analysis relative to control; type: ADME, cell-based, Erythrocyte; conditions: red blood cells (RBC), read-out: Activity; summary of the method: as §1
Streptococcus pyogenes [21] = assay: Ratio of gramicidin D MIC to compound MIC for glossy colony producing Streptococcus pyogenes; type: functional
[22] = tested on: Staphylococcus epidermidis; assay: Ratio of gramicidin D MIC to compound MIC for biofilm-negative Staphylococcus epidermidis ATCC 12228; type: functional
Staphylococcus aureus [23] = assay: Ratio of gramicidin D MIC to compound MIC for Staphylococcus aureus NCTC 6571; type: functional
Streptococcus pyogenes [24] = assay: Ratio of gramicidin D MIC to compound MIC for Streptococcus pyogenes MGAS9429; type: functional
Staphylococcus aureus [25] = assay: Ratio of gramicidin D MIC to compound MIC for Staphylococcus aureus Cowan ATCC 12598; type: functional
[26] = tested on: Staphylococcus epidermidis; assay: Antibacterial activity against Staphylococcus epidermidis ATCC 12228 assessed as cell surface wrinkling at 1 ug/mL after 1 hr by scanning electron microscopic analysis; type: functional, organism-based
Summary of the method: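 S. epidermidis ATCC12228 grown 4 h at 37 °C, aerobic, to OD600 0.2. Cells washed in PBS pH 7.4 and resuspended to OD600 1.0. Treated with 1 µg/mL for 1 h at 37 °C, then diluted twofold. Washed, fixed overnight at 4 °C in 2.5% glutaraldehyde/PBS, dehydrated through graded ethanol, vacuum-dried, Pd-Au coated and imaged by SEM. Compared against untreated cells.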

| SMILES | hemolysis at 1 h, 32 ug/mL [1] [%] | hemolysis at 1 h, 16 ug/mL [2] [%] | MIC (Streptococcus pyogenes [3]) [µg/mL] | MIC (Streptococcus pyogenes [4]) [µg/mL] | MIC (Streptococcus pyogenes [5]) [µg/mL] | MIC (Streptococcus pyogenes [6]) [µg/mL] | MIC [7] [µg/mL] | MIC [8] [µg/mL] | MIC [9] [µg/mL] | MIC (Streptococcus pyogenes [10]) [µg/mL] | MIC (Streptococcus pyogenes [11]) [µg/mL] | MIC (Staphylococcus aureus [12]) [µg/mL] | MIC [13] [µg/mL] | MIC [14] [µg/mL] | MIC (Staphylococcus aureus [15]) [µg/mL] | MIC (Staphylococcus aureus [16]) [µg/mL] | Activity [19] | hemolysis at 1 h, 256 ug/mL [20] [%] | also measured |
| --- | --- | --- | --- | --- | --- | --- | --- | --- | --- | --- | --- | --- | --- | --- | --- | --- | --- | --- | --- |
| CCCCCCCCCCCCCCCCSC[C@H]1O[C@H](O[C@H]2[C@H](O[C@@H]3O[C@H](CO)[C@@H](O[C@H]4O[C@@H](CN)[C@@H](O)[C@H](O)[C@H]4N)[C@H]3O)[C@@H](O)[C@H](N)C[C@@H]2N)[C@H](N)[C@@H](O)[C@@H]1O | 100 | 33.8 | 8 (≈ 9.34 µM) | 32 (≈ 37.4 µM) | 8 (≈ 9.34 µM) | 32 (≈ 37.4 µM) | 64 (≈ 74.8 µM) | 32 (≈ 37.4 µM) | 16 (≈ 18.7 µM) | > 64 | 32 (≈ 37.4 µM) | 64 (≈ 74.8 µM) | 64 (≈ 74.8 µM) | 32 (≈ 37.4 µM) | 64 (≈ 74.8 µM) | 64 (≈ 74.8 µM) |  |  |  |
| CCCCCCCSC[C@H]1O[C@H](O[C@H]2[C@H](O[C@@H]3O[C@H](CSCCCCCCC)[C@@H](O[C@H]4O[C@@H](CN)[C@@H](O)[C@H](O)[C@H]4N)[C@H]3O)[C@@H](O)[C@H](N)C[C@@H]2N)[C@H](N)[C@@H](O)[C@@H]1O | 3.6 | 0 | 4 (≈ 4.74 µM) | 4 (≈ 4.74 µM) | 4 (≈ 4.74 µM) | 4 (≈ 4.74 µM) | 4 (≈ 4.74 µM) | 2 (≈ 2.37 µM) | 2 (≈ 2.37 µM) | 4 (≈ 4.74 µM) | 4 (≈ 4.74 µM) | 16 (≈ 19 µM) | 4 (≈ 4.74 µM) | 4 (≈ 4.74 µM) | 16 (≈ 19 µM) | 8 (≈ 9.48 µM) | Toxic | 30.4 | Ratio [17]: 2; Activity [18]: Toxic |
| CCCCCCCCSC[C@H]1O[C@H](O[C@H]2[C@H](O[C@@H]3O[C@H](CSCCCCCCCC)[C@@H](O[C@H]4O[C@@H](CN)[C@@H](O)[C@H](O)[C@H]4N)[C@H]3O)[C@@H](O)[C@H](N)C[C@@H]2N)[C@H](N)[C@@H](O)[C@@H]1O |  | 0.8 | 2 (≈ 2.29 µM) | 2 (≈ 2.29 µM) | 2 (≈ 2.29 µM) | 2 (≈ 2.29 µM) | 2 (≈ 2.29 µM) | 2 (≈ 2.29 µM) | 2 (≈ 2.29 µM) | 2 (≈ 2.29 µM) | 4 (≈ 4.59 µM) | 4 (≈ 4.59 µM) | 2 (≈ 2.29 µM) | 2 (≈ 2.29 µM) | 8 (≈ 9.17 µM) | 4 (≈ 4.59 µM) | Toxic | 62.5 | Ratio (Streptococcus pyogenes [21]): 8; Ratio [22]: 4; Ratio (Staphylococcus aureus [23]): 16; Ratio (Streptococcus pyogenes [24]): > 16; Ratio (Staphylococcus aureus [25]): > 16; Activity [26]: Active |

From ChEMBL document CHEMBL2390839, “Di-alkylated paromomycin derivatives: targeting the membranes of gram positive pathogens that cause skin infections” (Bioorg Med Chem, 2013)
